Data as given in ChEMBL document CHEMBL4814057, “4-4-(Anilinomethyl)-3-[4-(trifluoromethyl)phenyl]-1H-pyrazol-1-ylbenzoic acid derivatives as potent anti-gram-positive bacterial agents” (Eur J Med Chem, 2021).
≈ marks a conversion by molar mass, not a printed value. Calls of active or inactive are those of the source. The calls are words filed in the database; no cut-off is given here.

Columns and labels:
[1] = tested on: Staphylococcus aureus; assay: Antibacterial activity against vancomycin-intermediate susceptible Staphylococcus aureus ATCC 25923 assessed as bacterial growth inhibition between 7 passages by broth dilution method; type: functional, organism-based
[2] = tested on: Staphylococcus aureus; assay: Antibacterial activity against vancomycin-intermediate resistant Staphylococcus aureus ATCC 700699 assessed as bacterial growth between 7 passages measured 14 to 21 days by broth dilution method; type: functional, organism-based; conditions: time 14-21 day
[3] = tested on: Staphylococcus aureus; assay: Inhibition of DNA synthesis in Staphylococcus aureus ATCC 29213 at 8 times MIC measured by liquid scintillation counter; type: functional
Procedure, shortened: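 Early-exponential cells in CAMHB added to drug (40x stock) in triplicate, with a no-drug control. After 30 min pre-incubation at room temperature, [3H]thymidine 3.0 µCi/tube (DNA) or [3H]uridine 0.5 µCi/tube (RNA) added for 30 min at room temperature. Stopped with cold TCA, precipitate filtered and washed, then scintillation counted.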

[4] = tested on: Enterococcus faecalis; assay: Antibacterial activity against vancomycin-intermediate Enterococcus faecalis ATCC 29212 assessed as bacterial growth inhibition by measuring fold increase in MIC after 7 passages by broth dilution method; type: functional, organism-based
[5] = tested on: Staphylococcus aureus; assay: Antibacterial activity against methicillin resistant Staphylococcus aureus ATCC 700699 persisters assessed as reduction in viability at 64 times MIC by colony counting method; type: functional, organism-based
Procedure, shortened: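 Stationary-phase S. aureus from overnight CAMHB culture (35 °C, 200 rpm), washed thrice in PBS, diluted to ~5 × 10^8 CFU/ml. Incubated with antibiotic at 35 °C, 200 rpm. Aliquots taken at set times, washed, serially diluted in PBS, drop-plated (6 × 6) on TSA with 5% sheep blood. Colonies counted after 18–20 h at 35 °C. Triplicates.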

[6] = tested on: Enterococcus faecium; assay: Antimicrobial activity against vancomycin-resistant Enterococcus faecium clinical isolate 1091720 by CLSI-based broth microdilution assay; type: functional
[7] = tested on: Enterococcus faecium; assay: Antimicrobial activity against vancomycin-resistant Enterococcus faecium clinical isolate 1088228 by CLSI-based broth microdilution assay; type: functional
[8] = tested on: Staphylococcus aureus; assay: Antimicrobial activity against methicillin-sensitive Staphylococcus aureus ATCC 29213 by CLSI-based broth microdilution assay; type: functional
[9] = tested on: Enterococcus faecium; assay: Antimicrobial activity against vancomycin-resistant Enterococcus faecium clinical isolate 1088168 by CLSI-based broth microdilution assay; type: functional
[10] = tested on: Staphylococcus aureus; assay: Antimicrobial activity against methicillin-resistant Staphylococcus aureus clinical isolate 1088888 by CLSI-based broth microdilution assay; type: functional
[11] = tested on: Enterococcus faecium; assay: Antimicrobial activity against vancomycin-resistant Enterococcus faecium clinical isolate 1100440 by CLSI-based broth microdilution assay; type: functional
[12] = tested on: Staphylococcus aureus; assay: Antimicrobial activity against methicillin-sensitive Staphylococcus aureus clinical isolate 1088105 by CLSI-based broth microdilution assay; type: functional
[13] = tested on: Enterococcus faecium; assay: Antimicrobial activity against vancomycin-resistant Enterococcus faecium clinical isolate 1088925 by CLSI-based broth microdilution assay; type: functional
[14] = tested on: Staphylococcus aureus; assay: Antimicrobial activity against methicillin-resistant Staphylococcus aureus clinical isolate 1088064 by CLSI-based broth microdilution assay; type: functional
[15] = tested on: Enterococcus faecium; assay: Antimicrobial activity against vancomycin-resistant Enterococcus faecium clinical isolate 1089544 by CLSI-based broth microdilution assay; type: functional
[16] = tested on: Enterococcus faecium; assay: Antimicrobial activity against vancomycin-resistant Enterococcus faecium clinical isolate 1094112 by CLSI-based broth microdilution assay; type: functional
[17] = tested on: Staphylococcus aureus; assay: Antimicrobial activity against methicillin-sensitive Staphylococcus aureus clinical isolate 1088626 by CLSI-based broth microdilution assay; type: functional
[18] = tested on: Staphylococcus aureus; assay: Antimicrobial activity against methicillin-resistant Staphylococcus aureus clinical isolate 1088610 by CLSI-based broth microdilution assay; type: functional
[19] = tested on: Enterococcus faecium; assay: Antimicrobial activity against vancomycin-resistant Enterococcus faecium clinical isolate 1091282 by CLSI-based broth microdilution assay; type: functional
[20] = tested on: Enterococcus faecium; assay: Antimicrobial activity against vancomycin-resistant Enterococcus faecium clinical isolate 1091563 by CLSI-based broth microdilution assay; type: functional
[21] = tested on: Staphylococcus aureus; assay: Antimicrobial activity against methicillin-resistant Staphylococcus aureus clinical isolate 1089106 by CLSI-based broth microdilution assay; type: functional
[22] = tested on: Enterococcus faecium; assay: Antimicrobial activity against vancomycin-resistant Enterococcus faecium clinical isolate 1088051 by CLSI-based broth microdilution assay; type: functional

Molecule: O=C(O)c1cn(C2CC2)c2cc(N3CCNCC3)c(F)cc2c1=O [CIPROFLOXACIN]
- Activity [1]: inactive
- Activity [2]: inactive
- inhibition (INH) [3]: 86.2%
- Activity [4]: inactive

Molecule: GENTAMICIN
- Activity [5]: inactive

Molecule: Cc1onc(-c2ccccc2)c1C(=O)N[C@@H]1C(=O)N2[C@@H]1SC(C)(C)[C@@H]2C(=O)O [OXACILLIN]
- MIC [6]: > 32 µg/mL
- MIC [7]: > 32 µg/mL
- MIC [8]: 1 µg/mL (≈ 2.49 µM)
- MIC [9]: > 32 µg/mL
- MIC [10]: 1 µg/mL (≈ 2.49 µM)
- MIC [11]: > 32 µg/mL
- MIC [12]: 1 µg/mL (≈ 2.49 µM)
- MIC [13]: > 32 µg/mL
- MIC [14]: 0.5 µg/mL (≈ 1.25 µM)
- MIC [15]: > 32 µg/mL
- MIC [16]: > 32 µg/mL
- MIC [17]: 0.5 µg/mL (≈ 1.25 µM)
- MIC [18]: 0.5 µg/mL (≈ 1.25 µM)
- MIC [19]: > 32 µg/mL
- MIC [20]: > 32 µg/mL
- MIC [21]: 1 µg/mL (≈ 2.49 µM)
- MIC [22]: > 32 µg/mL
